Test results: ChEMBL document CHEMBL5029151, “Conformationally Constrained Peptides with High Affinity to the Vascular Endothelial Growth Factor” (J Med Chem, 2021)
Positions of bridges follow the written chain, without caps; N, C: chain ends. Non-standard residues stand in square brackets, D forms with d. Residues, ends and D or L forms follow the SMILES beside them. Nle = CCCC[C@H](N)C(=O)O; Aib = CC(C)(N)C(=O)O

What was measured:
[1] = Stability in porcine vitreous assessed as increase in life time measured at 10 uM after 10 days by UPLC-MS/MS analysis; type: ADME, tissue-based, Sus scrofa, Vitreous humor; conditions: pig, 240 h, time 10 day
Summary of the method: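 Peptide at 10 µM incubated at 37°C in porcine vitreous containing 1% penicillin/streptomycin, one separate tube per time point. Remaining parent peptide quantified by UPLC-MS/MS at each time point.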

[2] = Binding affinity to VEGF (unknown origin) by microscale thermophoresis assay; parameters: species or system Homo sapiens
Summary of the method: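 Microscale thermophoresis with fluorescently labeled VEGF-RED (initial concentration 12 nM), read on a Monolith NT.115 Pico. Peptide and VEGF were measured immediately after mixing, with no incubation. KD derived from the thermophoresis signal.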

[3] = Inhibition of VEGF-mediated in human HUVEC cell proliferation incubated for 48 hrs by MTT assay
Summary of the method: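 HUVECs seeded at 25,000/well in medium with 0.5 ng/mL VEGF165 for 48 h, then starved 24 h without VEGF or FBS. Peptide (4, 20, 100, 500 µM) premixed with 50 ng/mL VEGF165 for 2 h at 37°C, then added to cells for 48 h. MTT read-out as percent of no-peptide control OD, fitted to IC50; mean ± SD, n = 3.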

[4] = Binding affinity to VEGF (unknown origin) incubated for 30 mins by microscale thermophoresis assay; parameters: species or system Homo sapiens
Summary of the method: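 Fluorescently labeled VEGF-RED (initial concentration 12 nM) mixed with peptide and incubated 30 min to reach complex equilibrium before microscale thermophoresis on a Monolith NT.115 Pico. KD obtained from the thermophoresis signal.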

[5] = system: ARPE-19; assay: Cytotoxicity against human ARPE-19 cells assessed as cell viability up to 20 uM measured after 5 hrs by MTT assay; type: cell-based; conditions: arpe-19, 5 h
Summary of the method: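 ARPE-19 cells seeded at 20,000/well and grown overnight, then washed. Exposed 5 h at 37°C, 7% CO2 to peptide at 0.01–100 µM in complete medium. Medium replaced, cells grown a further 24 h. MTT 4 h at 37°C, formazan dissolved in 10% SDS/0.01 M HCl overnight, A570 read. Viability relative to untreated cells; poly-L-lysine-treated cells as control.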

## CCCC[C@@H]1NC(=O)[C@H](C(C)C)NC(=O)C(C)(C)NC(=O)[C@H]([C@@H](C)CC)NC(=O)[C@H](CC(=O)O)NC(=O)[C@@H](NC(=O)[C@H](CC(N)=O)NC(=O)[C@@H]2CCCN2C(=O)[C@H](CCC(=O)O)NC(=O)[C@@H](N)C(C)C)CSSC[C@@H](C(=O)N[C@@H](Cc2ccccc2)C(=O)N[C@@H](CCC(=O)O)C(=O)N[C@@H](CCCNC(=N)N)C(=O)N[C@@H](CC(C)C)C(=O)O)NC(=O)[C@H](CCC(=O)O)NC(=O)[C@H](Cc2c[nH]c3ccccc23)NC(=O)[C@H](CCC(=O)O)NC(=O)[C@H](Cc2c[nH]c3ccccc23)NC1=O
[1]
  Stability: Stable
[2]
  Kd: 11.8 µM
[3]
  IC50: 50 µM

## CCCC[C@@H]1NC(=O)[C@H](C(C)C)NC(=O)[C@H](Cc2c[nH]cn2)NC(=O)[C@H]([C@@H](C)CC)NC(=O)[C@H](CC(=O)O)NC(=O)[C@@H](NC(=O)[C@H](CC(N)=O)NC(=O)[C@@H]2CCCN2C(=O)[C@H](CCC(=O)O)NC(=O)[C@@H](N)C(C)C)CSSC[C@@H](C(=O)N[C@@H](Cc2ccccc2)C(=O)N[C@@H](CCC(=O)O)C(=O)N[C@@H](CCCNC(=N)N)C(=O)N[C@@H](CC(C)C)C(=O)O)NC(=O)[C@H](CCC(=O)O)NC(=O)[C@H](Cc2c[nH]c3ccccc23)NC(=O)[C@H](CCC(=O)O)NC(=O)[C@H](Cc2c[nH]c3ccccc23)NC1=O
[2]
  Kd: 3.87 µM
[4]
  Kd: 0.3 µM
[3]
  IC50: 20 µM
[5]
  Activity: Non-Toxic

## CCCC[C@@H]1NC(=O)[C@H](C(C)C)NC(=O)[C@H](Cc2c[nH]cn2)NC(=O)[C@H]([C@@H](C)CC)NC(=O)[C@H](CC(=O)O)NC(=O)[C@@H](N)CSSC[C@@H](C(=O)N[C@@H](Cc2ccccc2)C(=O)N[C@@H](CCC(=O)O)C(=O)N[C@@H](CCCNC(=N)N)C(=O)N[C@@H](CC(C)C)C(=O)O)NC(=O)[C@H](CCC(=O)O)NC(=O)[C@H](Cc2c[nH]c3ccccc23)NC(=O)[C@H](CCC(=O)O)NC(=O)[C@H](Cc2c[nH]c3ccccc23)NC1=O
[2]
  Kd: 9.97 µM
[3]
  IC50: 12 µM

## CCCC[C@@H]1NC(=O)[C@H](C(C)C)NC(=O)[C@H](Cc2c[nH]cn2)NC(=O)[C@H]([C@@H](C)CC)NC(=O)[C@H](CC(=O)O)NC(=O)[C@@H](NC(=O)[C@H](CC(N)=O)NC(=O)[C@@H]2CCCN2C(=O)C(C)(C)NC(=O)[C@@H](N)C(C)C)CSSC[C@@H](C(=O)N[C@@H](Cc2ccccc2)C(=O)N[C@@H](CCC(=O)O)C(=O)N[C@@H](CCCNC(=N)N)C(=O)N[C@@H](CC(C)C)C(=O)O)NC(=O)[C@H](CCC(=O)O)NC(=O)[C@H](Cc2c[nH]c3ccccc23)NC(=O)[C@H](CCC(=O)O)NC(=O)[C@H](Cc2c[nH]c3ccccc23)NC1=O
[1]
  Stability: Stable
[2]
  Kd: 2.97 µM
[4]
  Kd: 0.004 µM
[3]
  IC50: 10 µM

## CCCC[C@@H]1NC(=O)[C@H](C(C)C)NC(=O)[C@H](Cc2c[nH]cn2)NC(=O)[C@H]([C@@H](C)CC)NC(=O)[C@H](CC(=O)O)NC(=O)[C@@H](NC(=O)[C@H](CC(N)=O)NC(=O)[C@@H](N)C(C)C)CSSC[C@@H](C(=O)N[C@@H](Cc2ccccc2)C(=O)N[C@@H](CCC(=O)O)C(=O)N[C@@H](CCCNC(=N)N)C(=O)N[C@@H](CC(C)C)C(=O)O)NC(=O)[C@H](CCC(=O)O)NC(=O)[C@H](Cc2c[nH]c3ccccc23)NC(=O)[C@H](CCC(=O)O)NC(=O)[C@H](Cc2c[nH]c3ccccc23)NC1=O
[2]
  Kd: 1.94 µM
[3]
  IC50: 4 µM

## CCCC[C@@H]1NC(=O)[C@H](C(C)C)NC(=O)[C@H](Cc2c[nH]cn2)NC(=O)[C@H]([C@@H](C)CC)NC(=O)[C@H](CC(=O)O)NC(=O)[C@@H](NC(=O)[C@H](CCCCN)NC(=O)[C@H](CCCCN)NC(=O)C(C)(C)NC(=O)[C@@H](N)CCCCN)CSSC[C@@H](C(=O)N[C@@H](Cc2ccccc2)C(=O)N[C@@H](CCC(=O)O)C(=O)N[C@@H](CCCNC(=N)N)C(=O)N[C@@H](CC(C)C)C(=O)O)NC(=O)[C@H](CCC(=O)O)NC(=O)[C@H](Cc2c[nH]c3ccccc23)NC(=O)[C@H](CCC(=O)O)NC(=O)[C@H](Cc2c[nH]c3ccccc23)NC1=O
[1]
  Stability: Stable
[2]
  Kd: 0.54 µM
[4]
  Kd: 3 µM
[3]
  IC50: 6 µM

## CCCC[C@@H]1NC(=O)[C@H](C(C)C)NC(=O)[C@H](Cc2c[nH]cn2)NC(=O)[C@H]([C@@H](C)CC)NC(=O)[C@H](CC(=O)O)NC(=O)[C@@H](NC(=O)[C@H](CC(N)=O)NC(=O)[C@@H]2CCCN2C(=O)[C@H](CCC(=O)O)NC(=O)[C@@H](N)C(C)C)CSSC[C@@H](C(=O)N[C@@H](Cc2ccccc2)C(=O)N[C@@H](CCC(=O)O)C(=O)N[C@@H](CCCNC(=N)N)C(=O)N[C@@H](CC(C)C)C(=O)O)NC(=O)[C@H](CCC(=O)O)NC(=O)[C@H](Cc2c[nH]c3ccccc23)NC(=O)C(C)(C)NC(=O)[C@H](Cc2c[nH]c3ccccc23)NC1=O (H-VEPNCDIHV[Nle]W[Aib]WECFERL-OH; disulfide 5-15)
[1]
  Stability: Unstable
[2]
  Kd: 0.94 µM
[4]
  Kd: 0.15 µM
[3]
  IC50: 3.5 µM
